# Source: PubChem BioAssay
# This is a sample that favours compounds with a hit; in the whole collection about 4.6% have one here.
# OX1R antag-1 = antagonists of human orexin 1 receptor (OX1R). inhibition, % at 6.6 µM. OX1R-expressing cells, FRET antagonist read-out. actives 1.8% (n = 330,000). O43613; in the data active = inhibition mostly above about 38%, no sharp cut-off; inactive = mostly below about 40%;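 also: 0% = agonist challenge alone and 100% = reference antagonist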
# GPR7 antag = human neuropeptides B/W receptor 1 antagonism. P48145. GPR7-expressing cells, fluorescence antagonist assay. inhibition, % at 4.4 µM. actives 1.1% (n = 290,000). AID 1861; in the data active = inhibition above about 16%, passing the limit was not always enough;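 also: cells stimulated with the agonist NPW; 0% = agonist with vehicle and 100% = vehicle without agonist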
# Target sequence (P48145 whole entry, looked up): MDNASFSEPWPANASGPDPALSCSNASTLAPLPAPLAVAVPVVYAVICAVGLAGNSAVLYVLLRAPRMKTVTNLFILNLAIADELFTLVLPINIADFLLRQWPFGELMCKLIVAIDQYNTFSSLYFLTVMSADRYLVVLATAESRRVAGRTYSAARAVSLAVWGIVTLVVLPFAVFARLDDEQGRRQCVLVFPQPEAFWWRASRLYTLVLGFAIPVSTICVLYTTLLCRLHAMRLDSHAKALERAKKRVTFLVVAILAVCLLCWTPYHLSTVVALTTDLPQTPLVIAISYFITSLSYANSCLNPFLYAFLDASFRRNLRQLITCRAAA
# TAAR1 ag = human TAAR1 agonism; Q96RJ0; CHO RD-HGA16 TAAR1, Fluo-8 calcium fluorescence; vehicle wells 0%, saturating PEA agonist 100%; activation, % at 3 µM; actives 0.99% (n = 360,000);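 active = activation above the mean activation of all test compounds in the run plus 3 SD, cut at about 38% in these data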
#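 Test system: RD-HGA16 (CHO) cells co-expressing Gα16 and hTAAR1; dosing: one-point dosing at 3 µM (nominal); timing: 17-24 h seeding, 75 min 37 °C dye, 30 min RT; signal: kinetic Fluo-8 calcium fluorescence; read-out basis: % activation relative to PEA EC100 response; controls: DMSO and PEA EC100; replicates: n 1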
# OX1R antag-2 = blocks the human orexin 1 receptor | inhibition, % at 5 µM | actives 0.43% (n = 330,000) | CHO/OX1R cells, Fluo-8 calcium fluorescence, orexin A;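 active = inhibition above its plate's threshold, mean inhibition of all tested compounds on the plate plus 3 SD, cut at about 37% in these data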;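 also: 0% = orexin A challenge wells and 100% = SB-334867-A antagonist wells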
# TAAR1 antag = human TAAR1 antagonism. Q96RJ0. CHO RD-HGA16 TAAR1, Fluo-8 calcium fluorescence, antagonist. inhibition, % at 3 µM. actives 1.5% (n = 360,000). AID 624466;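 active = inhibition above a per-plate cutoff, the mean inhibition of test compounds on that plate plus 3 SD, cut at about 49% in these data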;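 also: 0% = DMSO plus EC80 beta-PEA response and 100% = DMSO alone without agonist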
#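 Material: RD-HGA16 CHO cells with stable hTAAR1 and Gα16; Dosing: single nominal final test compound concentration of 3 µM; Schedule: seeding 17-24 h prior, 75-min 37 °C, 30-min RT dye loading; Detection: kinetic Fluo-8 calcium fluorescence measurement; Measure: % inhibition from peak post-agonist over basal fluorescence ratio; Benchmarks: vehicle and agonist controls.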
# CHO parental Ca = signal in parental CHO cells, OX1R antagonist counter-screen; actives 0.63% (n = 330,000); AID 463079; parental CHO-K1, ATP-induced calcium, Fluo-8 fluorescence; inhibition, % at 5.6 µM;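 active = inhibition above that plate's mean sample inhibition plus 3 SD, cut at about 26% in these data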;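 also: 0% = ATP-challenged DMSO wells and 100% = DMSO wells without ATP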
#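 Measured by: calcium-sensitive Fluo-8 fluorescence / Test system: CHO parental line / Controls: ATP-challenged DMSO wells low, unchallenged DMSO wells high / Measure: % inhibition / Compound: single nominal dose of 5.6 µM per compound / Replicates: single well per compound, no replicates / Reagent: ATP as calcium-mobilizing challenge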
# nonsel antag count = nonselective antagonist in TAAR1 antagonist counter-screen | shares compounds with TAAR1 antag | counterscreen cell line, calcium fluorescence, antagonist mode | inhibition, % at 3 µM | actives 77% (n = 2,400); in the data active = inhibition above about 22%;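 also: CHO-Ga16 host cells stimulated with ATP at an EC80 level; 0% = agonist EC80 plus vehicle and 100% = vehicle without agonist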
# TAAR1 ant conf = confirmation of human TAAR1 antagonists | actives 40% (n = 2,400) | inhibition, % at 3 µM | AID 651785 | shares compounds with TAAR1 antag | TAAR1-expressing cells, fluorescence antagonist read-out; in the data active = inhibition above about 49%;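 also: CHO-Ga16 host cells challenged with agonist PEA near its EC80; 0% = agonist at EC80 plus vehicle and 100% = vehicle with no agonist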
# Ga16 nonsel ag = nonselective Ga16 agonism, counter-screen; shares compounds with TAAR1 antag; Ga16-expressing cells, calcium fluorescence, agonist counterscreen; activation, % at 3 µM; actives 18% (n = 2,400); AID 651953; in the data active = activation above about 12%;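 also: 0% = vehicle wells and 100% = saturating stimulus response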
# TAAR1 ag counter = counter-screen for human TAAR1 antagonists: TAAR1 agonists; shares compounds with TAAR1 antag; actives 2% (n = 2,400); AID 651955; hTAAR1 cell line, fluorescence activation, agonist mode; activation, % at 3 µM; in the data active = activation above about 37%;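 also: CHO cells stably expressing TAAR1 with calcium dye readout; 0% = DMSO vehicle and 100% = full agonist response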
# * marks the source's active call; other numbers are inactive results; . = no result shown.
SMILES,OX1R antag-1,GPR7 antag,TAAR1 ag,OX1R antag-2,TAAR1 antag,CHO parental Ca,nonsel antag count,TAAR1 ant conf,Ga16 nonsel ag,TAAR1 ag counter
O=C(CSc1cccc[n+]1[O-])NCC1CCCCC1,19,-15,2,-7,-12,-5,.,.,.,.
CCN1/C(=C/c2ccc3cc(C)cc(C)c3[n+]2CC)Sc2cc(C)ccc21,.,10,23,.,38,.,.,.,.,.
O=S(=O)(c1cccs1)N1CCC(CO)(Cc2cccc(F)c2)CC1,22,6,7,-18,13,13,.,.,.,.
CC(C)c1ccc(NC2CCCN(C(=O)CCCn3cncn3)C2)cc1 (centres undefined),10,-19,2,-8,6,-14,.,.,.,.
CCc1ccccc1N(C(=O)c1snc(C(N)=O)c1N)C(C(=O)NCC1CCCO1)c1ccc(N(C)C)cc1 (centres undefined),.,0,-1,.,-7,.,.,.,.,.
Cc1cc(C)c(C)c(S(=O)(=O)N2CCN(C(=O)c3cc(=O)[nH]c4ccccc34)CC2)c1C,24,11,30,-20,55*,-1,34*,56*,13*,13
CCOC(=O)c1ccc(-c2ccc(/C=N/NC(=O)CN(c3ccccc3Br)S(C)(=O)=O)o2)cc1,10,-8,5,-11,57*,-1,29*,33,8,12
CCCNC(=O)c1ccccc1NC(=O)c1ccc2c(c1)NC(=O)C(C)S2 (centres undefined),43,0,9,-34,59*,-27,27*,49*,7,14
COc1ccc(CCNc2oc(COc3ccccc3F)nc2C#N)cc1,33,3,8,-17,65*,6,29*,52*,6,2
Cn1cnc([N+](=O)[O-])c1S(=O)(=O)Oc1cccc2ccccc12,.,.,1,.,26,.,.,.,.,.
O=C(COC(=O)c1cc([N+](=O)[O-])ccc1N1CCOCC1)NC1CCS(=O)(=O)C1 (centres undefined),21,.,1,-9,-27,-6,.,.,.,.
CCOc1ccc(/C=C2\SC(=S)NC2=O)cc1OC,46,-20,0,-21,3,2,.,.,.,.
Nc1c(S(=O)(=O)c2cccs2)c2nc3ccccc3nc2n1/N=C/c1cccc(O)c1,2,-5,11,1,52*,3,33*,52*,7,7
COc1cc(-c2cc(C(=O)Nc3ccc(O)cc3)c3ccccc3n2)cc(OC)c1OC,16,-8,13,-16,58*,4,27*,46,8,11
COC(=O)c1ccccc1NC(=O)COC(=O)/C=C/c1cccs1,19,.,8,-29,60*,-31,21,37,4,1
COc1ccc2[nH]c(=O)c(CN(CC3CCCO3)C(=O)Nc3ccc(F)cc3)cc2c1 (centres undefined),.,0,24,.,81*,.,52*,66*,16*,12
C=C(C)COc1ccc(-c2n[nH]c(C)c2-c2ccc(OC)cc2)c(O)c1,26,-24,7,-20,62*,-1,6,9,7,11
C[C@H]1CN(S(=O)C(C)(C)C)[C@@H](CCO)/C1=C\c1ccccc1 (some centres undefined),.,.,-1,.,-4,.,.,.,.,.
Cc1ccc2c(c1)cc1c(=O)n(CC(=O)NCCN3CCCC3)nc(C)n12,3,-20,.,9,.,0,.,.,.,.
CC(/C=C(\NC(=O)c1ccccc1)C(=O)N=Nc1c(O)[nH]c2ccc(C)cc12)=C\c1ccccc1,68,-3,11,-17,65*,-19,20,47,7,5
CC(C)(C)NC(=O)NC(=O)COC(=O)CNC(=O)c1cc(Cl)cc([N+](=O)[O-])c1,68,-1,0,-8,-3,-10,.,.,.,.
CCn1cnc2cc(NCc3ccc(N(C)C)cc3)ccc21,17,-10,2,-13,-31,-13,.,.,.,.
